OXTR agonist – human OXTR agonists, primary screen, fluorescence, CHO-OTR cells, Fluo-8 calcium | Oxytocin receptor (Homo sapiens), P30559 | Fluo-8 calcium fluorescence; normalized: DMSO 0%, oxytocin 100% | activation, % at 3 µM | hit rate 0.32% among 320,000 | AID 2435, 2010;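 active means activation above the mean of all tested compounds plus 3 SD, cutoff set per screening run, cut at about 20% in these data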;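 further: peak over basal fluorescence ratio from a 100 s FLIPR kinetic read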
zfTRPN1 agonist – zebrafish TRPN1 channel agonists, primary screen, cell-based, HEK293, calcium fluorescence; transient receptor potential cation channel N1 (TRPN1/NompC), Danio rerio; HEK293 zebrafish TRPN1-YFP, Fluo-8 calcium fluorescence; 100% = response to 87 µM carbachol; activation, % at 3 µM; hit rate 0.18% among 220,000; AID 1424, 2008;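 active means activation above its plate's cutoff, the mean activation of test wells on that plate plus 3 SD, cut at about 19% in these data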
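System: zebrafish TRPN1-YFP in HEK293 cells / Dosing: 3 µM single point / Timing: dye loading 1 h at 37 °C, then 30 min room temperature / Signal: Fluo-8 calcium fluorescence, excitation 470-495 nm, emission 515-575 nm / Read-out basis: percent activation from peak over basal fluorescence ratio, control-normalized / Control set: high carbachol 87 µM, low DMSO alone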
TRPML3 agonist – human TRPML3 channel agonists, primary screen, cell-based, HEK293 TRPML3-YFP, Fluo-8 calcium fluorescence, 3 µM; 100% = the carbachol control signal; activation, % at 3 µM; hit rate 0.29% among 220,000;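 active means activation above its plate's cutoff, the mean activation of the plate's test wells plus 3 SD, cut at about 12% in these data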
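Material: HEK293 cells stably carrying human TRPML3-YFP; compound dosing: single dose, 3 µM final nominal compound, 0.3% DMSO final; incubation: 1-h 37 °C dye load, 5-s basal, 120-s post-compound reads; technique: Fluo-8 intracellular calcium fluorescence, excitation 470-495 nm, emission 515-575 nm; read-out basis: percent activation from peak-to-basal fluorescence ratio, scaled between DMSO and carbachol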
V1R ag counter – agonists of human V1a receptor, primary screen, counter-screen for OXTR agonist project, fluorescence, CHO-V1R cells. hit rate 0.25% among 320,000. Fluo-8 calcium fluorescence, agonist mode; 0% DMSO, 100% 3 nM vasopressin. Vasopressin V1a receptor (Homo sapiens), P37288. AID 2797, 2010. activation, % at 3 µM;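 active means activation above the mean activation of all tested compounds plus 3 SD, per screening run, cut at about 20% in these data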;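 further: signal is peak over basal fluorescence ratio across a 100 second FLIPR read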
Target sequence (P37288 whole entry, looked up): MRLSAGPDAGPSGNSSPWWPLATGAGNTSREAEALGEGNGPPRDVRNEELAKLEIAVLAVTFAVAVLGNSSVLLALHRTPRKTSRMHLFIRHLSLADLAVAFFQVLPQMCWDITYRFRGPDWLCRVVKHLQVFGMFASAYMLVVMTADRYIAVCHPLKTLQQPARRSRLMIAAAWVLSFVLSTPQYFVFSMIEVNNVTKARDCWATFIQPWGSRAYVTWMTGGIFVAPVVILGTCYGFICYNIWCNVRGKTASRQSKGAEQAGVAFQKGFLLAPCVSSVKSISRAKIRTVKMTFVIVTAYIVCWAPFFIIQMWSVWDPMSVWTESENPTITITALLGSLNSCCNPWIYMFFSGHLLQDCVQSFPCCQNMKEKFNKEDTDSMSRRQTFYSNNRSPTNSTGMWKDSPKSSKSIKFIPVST
OXTR potentiator – human OXTR potentiators, primary screen, fluorescence, CHO-OTR cells, Fluo-8 calcium. Fluo-8 calcium fluorescence, potentiator mode; 0% = oxytocin EC15, 100% = EC100. activation, % at 3 µM. hit rate 0.061% among 320,000. AID 2445, 2010;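 active means activation above that plate's cutoff, the mean activation of tested compounds plus 3 SD, cut at about 6.6% in these data, passing the limit was not always enough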
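Measured by – Fluo-8 calcium dye fluorescence · Test system – human OTR in CHO cells · Dosing – one concentration, 3.0 µM compound · Controls – EC15 oxytocin alone as 0%, 75 nM oxytocin as 100% · Evaluation – normalized max/min fluorescence ratio, % activation · Timing – 6 min pre-incubation, 100 s read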
Numbers stand for hits. Most compounds without a hit are left out; they make up all but 0.55% or so of the library.

Results for N#C/C(=N/Nc1ccc(OC(F)(F)F)cc1)C(N)=S ?
OXTR agonist: inactive; zfTRPN1 agonist: 23; TRPML3 agonist: 15; V1R ag counter: inactive; OXTR potentiator: inactive

What do the screens show for `O=C(NC1CCCC1)C(c1cccnc1)N(C(=O)c1ccco1)c1ccc(F)cc1` (configuration not stated)?
OXTR agonist: inactive; V1R ag counter: inactive; OXTR potentiator: inactive

How did CCCOc1ccc(C(=O)CCC(=O)OCC(=O)N(C)c2c(N)n(Cc3ccccc3)c(=O)[nH]c2=O)cc1 do in these assays?
OXTR agonist: inactive; V1R ag counter: inactive; OXTR potentiator: inactive

How did CCc1ccc(NC(=O)C2(c3ccccc3)CC2(Cl)Cl)cc1 (configuration not stated) do in these assays?
OXTR agonist: 25; zfTRPN1 agonist: inactive; TRPML3 agonist: inactive; V1R ag counter: 30; OXTR potentiator: inactive

Results for CCOC(=O)CC1C(=O)NCCN1c1nc2ccc(C)cn2c(=O)c1/C=C1\SC(=S)N(CC(C)C)C1=O (configuration not stated) ?
OXTR agonist: inactive; zfTRPN1 agonist: 32; TRPML3 agonist: inactive; V1R ag counter: inactive; OXTR potentiator: inactive

How did CC(=O)OCC(=O)Nc1ccc([N+](=O)[O-])cc1Cl do in these assays?
OXTR agonist: inactive; zfTRPN1 agonist: inactive; TRPML3 agonist: inactive; V1R ag counter: inactive; OXTR potentiator: inactive

Results for CC1(c2ccc(OC(F)F)cc2)NC(=O)N(CC(=O)Nc2ccc(S(N)(=O)=O)cc2)C1=O (configuration not stated) ?
OXTR agonist: inactive; zfTRPN1 agonist: inactive; TRPML3 agonist: inactive; V1R ag counter: inactive; OXTR potentiator: inactive

How did CCC(C)Oc1nc(C)cc(C)c1S(=O)(=O)c1ccccc1C (configuration not stated) do in these assays?
OXTR agonist: inactive; zfTRPN1 agonist: inactive; TRPML3 agonist: 41.7; V1R ag counter: inactive; OXTR potentiator: inactive

What do the screens show for `Cc1cc(/C=N/NC(N)=S)c(O)c(/C=N/NC(N)=S)c1`?
OXTR agonist: inactive; zfTRPN1 agonist: 41; TRPML3 agonist: 16; V1R ag counter: inactive; OXTR potentiator: inactive

What do the screens show for `OCCCc1nc2n(n1)C(c1cccs1)C=C(c1ccc(Br)cc1)N2` (configuration not stated)?
OXTR agonist: 160; zfTRPN1 agonist: inactive; TRPML3 agonist: inactive; V1R ag counter: 109; OXTR potentiator: inactive

How did Cn1c(=O)c(NC2CCCCC2)c2c3c(cccc31)C(=O)c1ccccc1-2 do in these assays?
zfTRPN1 agonist: inactive; TRPML3 agonist: inactive

What do the screens show for `CCc1ccc(Nc2n[n+](-c3ccccc3)c(-c3c(Cl)cccc3Cl)s2)cc1`?
OXTR agonist: 48; V1R ag counter: 64; OXTR potentiator: inactive

What do the screens show for `Cc1nc2c3c(sc2c(=O)[nH]1)NC(=O)CC3c1ccccc1Cl` (configuration not stated)?
OXTR agonist: inactive; zfTRPN1 agonist: inactive; TRPML3 agonist: inactive; V1R ag counter: inactive; OXTR potentiator: inactive

How did CCOc1ccc(CCNC(=O)CCNC(=O)c2ccccc2Cl)cc1OCC do in these assays?
OXTR agonist: inactive; V1R ag counter: inactive; OXTR potentiator: inactive

Results for O=C(Nc1ccccc1)Nc1ccc(F)c([N+](=O)[O-])c1 ?
OXTR agonist: inactive; zfTRPN1 agonist: 20; TRPML3 agonist: inactive; V1R ag counter: inactive; OXTR potentiator: inactive

What do the screens show for `O=C(COc1cc2oc(=O)c3c(c2cc1Cl)CCCC3)N1C[C@H]2C[C@@H](C1)c1cccc(=O)n1C2`?
OXTR agonist: inactive; V1R ag counter: inactive; OXTR potentiator: inactive

Results for CC1(C)C2CC[C@]3(C)C(CC=C4[C@@H]5C[C@@](C)(CO)[C@@H](O)C[C@]56C[C@@H](OC6=O)[C@]43C)[C@@]2(C)CC[C@@H]1O (some centres not stated) ?
OXTR agonist: inactive; V1R ag counter: inactive; OXTR potentiator: inactive

Results for Cc1ccc(S(=O)(=O)N(C)c2ccc(N)cc2)cc1 ?
OXTR agonist: inactive; zfTRPN1 agonist: inactive; TRPML3 agonist: inactive; V1R ag counter: inactive; OXTR potentiator: inactive

What do the screens show for `Cc1cc(O)ccc1C1(c2ccc(O)cc2C)OC(=O)c2ccccc21`?
OXTR agonist: inactive; zfTRPN1 agonist: inactive; TRPML3 agonist: inactive; V1R ag counter: inactive; OXTR potentiator: inactive

How did Cc1cnc(NC(=O)Cc2ccc(Br)cc2)s1 do in these assays?
OXTR agonist: inactive; V1R ag counter: inactive; OXTR potentiator: inactive

What do the screens show for `COC(=O)NNC(=O)c1ccc(Cl)cc1Cl`?
OXTR agonist: inactive; zfTRPN1 agonist: inactive; TRPML3 agonist: inactive; V1R ag counter: inactive; OXTR potentiator: inactive

Results for CC(=O)OCC1O[C@@H](O[C@@H]2C[C@H]3C(C)(C)[C@H](OC(C)=O)CC[C@]3(C)[C@H]3CC[C@]45C[C@]4(CC[C@H]5[C@@H](C)C[C@@H](O)[C@H](O)C(C)(C)O)[C@@]32C)[C@H](O)[C@@H](O)[C@@H]1O (some centres not stated) ?
OXTR agonist: 68.9; zfTRPN1 agonist: inactive; TRPML3 agonist: inactive; V1R ag counter: 87.4; OXTR potentiator: inactive

How did CN(C)/C=N/NC(=O)c1ccccc1Cl do in these assays?
OXTR agonist: inactive; zfTRPN1 agonist: inactive; TRPML3 agonist: inactive; V1R ag counter: inactive; OXTR potentiator: inactive

Results for O=C1/C(=C/c2ccccc2)Nc2ccccc21 ?
OXTR agonist: 46; zfTRPN1 agonist: inactive; TRPML3 agonist: inactive; V1R ag counter: 42; OXTR potentiator: inactive

What do the screens show for `CC(Oc1cccc(F)c1)C(=O)Nc1ccc(N2CCOCC2)cc1` (configuration not stated)?
OXTR agonist: inactive; V1R ag counter: inactive; OXTR potentiator: inactive

What do the screens show for `CCN1/C(=C/c2ccc3cc(C)ccc3[n+]2CC)Sc2ccccc21`?
OXTR agonist: 30.3; zfTRPN1 agonist: 83.4; TRPML3 agonist: 29.9; V1R ag counter: 32.0; OXTR potentiator: inactive

How did CN(C)S(=O)(=O)N1C(=O)c2ccccc2C1=O do in these assays?
OXTR agonist: inactive; zfTRPN1 agonist: inactive; TRPML3 agonist: inactive; V1R ag counter: inactive; OXTR potentiator: inactive

How did Cc1cccc(CSC(Nc2ccc(F)cc2)=C(C#N)C#N)c1 do in these assays?
OXTR agonist: inactive; zfTRPN1 agonist: 25.8; TRPML3 agonist: 18.8; V1R ag counter: inactive; OXTR potentiator: inactive

What do the screens show for `O=C(CSc1nnc(CNC(=O)c2c(F)cccc2F)o1)NCc1ccc(F)cc1`?
OXTR agonist: inactive; V1R ag counter: inactive; OXTR potentiator: inactive

What do the screens show for `CC1(c2ccc(OC(F)F)cc2)NC(=O)N(CC(=O)Nc2ccc(OC(F)F)cc2)C1=O` (configuration not stated)?
OXTR agonist: 40; V1R ag counter: 28; OXTR potentiator: inactive

What do the screens show for `COc1cccc(CN2CCN(Cc3cc4ccccc4[nH]3)CC2CCO)c1` (configuration not stated)?
OXTR agonist: inactive; zfTRPN1 agonist: 28; TRPML3 agonist: inactive; V1R ag counter: inactive; OXTR potentiator: inactive

How did N#CC(C#N)=C1C=C2C=C(N3CCCCC3)CCC2CC1 (configuration not stated) do in these assays?
OXTR agonist: 921; zfTRPN1 agonist: active; TRPML3 agonist: 380; V1R ag counter: 617; OXTR potentiator: inactive

Screens from PubChem.
